Source: PubChem (Johns Hopkins Ion Channel Center)
Compounds with a hit are over-represented: about 3.5% of the library has one in this group of screens.
MrgX1 antag: antagonists of human MrgX1 receptor, primary screen, HEK293 cells, Fluo-4 calcium flux; Mas-related G-protein coupled receptor member X1 (Homo sapiens), Q96LB2; BAM8-22 antagonism; active compounds read low; B-score at 10 µM; 1.3% of 310,000 active; AID 588676, 2011;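 active = calcium-response B-score plate-corrected more than 3 library SD below zero, starting fluorescence within 5 deviations, no agonist response on first addition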;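 also: peak minus trough fluorescence over baseline after final BAM8-22 challenge near maximal dose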
Target sequence (Q96LB2 whole entry, looked up): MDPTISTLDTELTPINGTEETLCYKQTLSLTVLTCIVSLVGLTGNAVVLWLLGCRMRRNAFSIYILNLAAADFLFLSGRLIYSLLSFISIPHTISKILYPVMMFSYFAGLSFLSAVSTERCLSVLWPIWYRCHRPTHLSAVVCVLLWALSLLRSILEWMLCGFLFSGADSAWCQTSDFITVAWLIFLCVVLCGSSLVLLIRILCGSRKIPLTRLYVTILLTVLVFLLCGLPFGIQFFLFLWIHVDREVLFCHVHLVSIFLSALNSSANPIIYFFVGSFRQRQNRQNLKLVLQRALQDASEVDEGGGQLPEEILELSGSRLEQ
MrgX1 allo act: positive allosteric modulators of MrgX1, primary screen, HEK293 cells, Fluo-4 calcium flux; FDSS; active compounds read high; B-score at 10 µM; 0.63% of 310,000 active; AID 588675, 2011;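 active = plate-corrected calcium response at least 3 library SD above typical, normal starting fluorescence, not activating the receptor alone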;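 also: compound read alongside a low EC10 to EC30 dose of BAM8-22 agonist; peak minus trough fluorescence over baseline measured at the second addition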
RGS4 inh: RGS4 inhibitors, primary screen, cell-based, HEK293 M3R inducible RGS4, calcium flux. Fluo-4 calcium flux; active compounds read high; triggered by carbachol at its EC20. AID 463165, 2010. Regulator of G-protein signaling 4 (Homo sapiens), P49798. B-score at 10 µM. 0.45% of 310,000 active;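 active = B-score, a plate-corrected calcium signal, over three deviations above library mean, with baseline fluorescence within five deviations of library mean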;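 also: RGS4 expression induced by doxycycline in cells with stable M3 receptor; B-score is computed from the integrated fluorescence ratio over baseline after carbachol; higher B-score means a larger calcium signal and so more RGS4 inhibition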
Target sequence (P49798 whole entry, looked up): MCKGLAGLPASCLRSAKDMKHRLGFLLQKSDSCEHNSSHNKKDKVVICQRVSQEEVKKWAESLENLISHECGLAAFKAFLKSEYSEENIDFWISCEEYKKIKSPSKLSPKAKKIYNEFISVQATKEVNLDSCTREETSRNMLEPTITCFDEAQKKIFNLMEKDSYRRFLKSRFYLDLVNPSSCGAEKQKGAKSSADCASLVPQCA
RGS4 act: RGS4 potentiators or activators, primary screen, cell-based, HEK293 M3R inducible RGS4, calcium flux. carbachol calcium flux Fluo4; active compounds read low. B-score at 10 µM. 0.92% of 310,000 active. AID 463111, 2010;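 active = B-score of the integrated calcium signal more than 4 SD below the library mean, with starting fluorescence not abnormally high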;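 also: negative B-score means reduced calcium response which marks RGS4 activation or potentiation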
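Material: M3R-expressing HEK293 line, RGS4 induced by doxycycline | Schedule: Overnight RGS4 induction, 30 min dye load 37 °C, 20 min compound RT | Measured by: Fluo4 fluorescence kinetic imaging of calcium | Read-out: Integrated calcium ratio converted to B score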
MrgX1 agonist: agonists of human MrgX1 receptor, primary screen, HEK293 cells, Fluo-4 calcium flux. Mas-related G-protein coupled receptor member X1 (Homo sapiens), Q96LB2. Fluo-4 calcium fluorescence, agonist mode; active compounds read high. B-score at 10 µM. 0.44% of 310,000 active;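 active = calcium response B-score plate-corrected fluorescence ratio at least 3 library SD, with starting fluorescence B-score inside 5 SD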
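Material: MrgX1-expressing HEK293 cells; input: 15,000 cells per well; doses: test compound given as first of three sequential additions; schedule: overnight plating before 1 h dye loading; technique: Fluo-4 NW calcium-flux fluorescence, kinetic read; evaluation: baseline-normalised fluorescence change ratio, B-scored; control set: plate-wise positive and negative controls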
MrgX1 PAM conf: MrgX1 positive allosteric modulators, duplicate retest, confirmation, HEK293 cells, Fluo-4 calcium flux; Fluo-4 calcium fluorescence, FDSS; 13% of 1,200 active; shares compounds with MrgX1 allo act; activation (ratio percentage), % at 10 µM;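 active = ratio at least 3 SD above the weak peptide control, stable starting fluorescence, no direct agonism earlier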;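 also: compound followed by low BAM8-22 agonist challenge near EC20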
MrgX1 ant reconf: MrgX1 receptor antagonists, duplicate retest, confirmation, HEK293 cells, Fluo-4 calcium flux; shares compounds with MrgX1 antag; BAM8-22 calcium flux; active compounds read low; remaining BAM8-22 calcium response % of control (active compounds read low), % at 10 µM; 19% of 2,300 active; AID 602420, 2012;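 active = remaining agonist calcium response no higher than 100% minus 3 SD of agonist-only control wells, with starting fluorescence near control levels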;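 also: agonist BAM8-22 given at a near maximal EC90 to ECmax level; peak minus minimum fluorescence divided by baseline after agonist addition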
HEK293 Ca flux: nonspecific calcium signal in parental HEK293, confirmation, counter-screen for MrgX1 antagonist project, parental HEK293 cells, Fluo-4 calcium flux. Fluo-4 calcium fluorescence, FDSS. 2% of 4,000 active. shares compounds with MrgX1 antag. fluorescence ratio F(max-min)/F0 at 10 µM. AID 624111, 2012;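 active = duplicate-averaged calcium fluorescence ratio at least three times the standard deviation of buffer wells, a nonspecific response in parental cells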
HEK293 Ca counter: calcium response in parental HEK293 cells, primary screen, counter-screen for MrgX1 allosteric activator project, cell-based, Fluo-4 calcium flux, duplicate; fluorescence ratio F(max-min)/F0 at 10 µM; 0.4% of 4,000 active; shares compounds with MrgX1 antag; Fluo-4 fluorescence ratio; active compounds read high;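 active = calcium fluorescence ratio, averaged over duplicates, at least 3 SD of the buffer-well ratio, meaning a nonspecific response in receptor-free cells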;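 also: untransfected parental HEK293 lacking MrgX1 used as counterscreen for MrgX1 allosteric activators; fluorescence change taken during the second addition on a kinetic imager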
HEK293 Ca cntr2: calcium response in parental HEK293 cells, primary screen, counter-screen for MrgX1 agonist project, cell-based, Fluo-4 calcium flux, duplicate, agonist mode. 8.7% of 4,000 active. Fluo-4 calcium fluorescence (FDSS); active compounds read high. shares compounds with MrgX1 antag. fluorescence ratio F(max-min)/F0 at 10 µM;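 active = calcium fluorescence ratio at least three times the spread of buffer wells, meaning a non-specific response in parental cells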
* hit, by the source's call; i = inactive; nt = no result shown.

SMILES	MrgX1 antag	MrgX1 allo act	RGS4 inh	RGS4 act	MrgX1 agonist	MrgX1 PAM conf	HEK293 Ca flux	HEK293 Ca counter	HEK293 Ca cntr2	others
COc1ccc(CN(CC2CCCO2)C(=O)c2cc3sccc3n2C)c(OC)c1 (stereo not given)	i	6.5*	i	i	i	i	i	i	i
COc1ccc(-c2csc(NC(=O)CCCc3nc4ccccc4c(=O)[nH]3)n2)cc1OC	i	11*	i	-7.4*	i	i	i	i	i
CC(CCc1ccccc1)NC(=O)Cn1cccc1C(=O)c1ccccc1 (stereo not given)	i	i	i	i	i	nt	nt	nt	nt
CC(Sc1nnc(N)s1)C(=O)NC1CCCCC1C (stereo not given)	i	i	i	i	i	nt	nt	nt	nt
Cc1cc(C)cc(NC(=O)CCn2c(=S)[nH]c3ccccc3c2=O)c1	i	i	i	i	i	nt	nt	nt	nt
Nc1nc(OCC(F)(F)F)cc(Oc2ccccc2F)n1	i	9.8*	i	i	i	i	i	i	i
CCn1cc(C(=O)N[C@@H](CCSC)C(=O)NCCCN2CCOCC2)c(=O)c2cc3c(cc21)OCO3	i	i	i	i	i	nt	nt	nt	nt
CCOC(=O)C1=C(COC(=O)c2cc(Br)c(Br)s2)NC(=O)NC1C (stereo not given)	i	9.8*	i	i	i	i	i	i	i
CC1CN(c2nc3ccccc3cc2-c2ccccc2)CC(C)O1 (stereo not given)	i	17*	i	i	i	i	i	i	i
CC(C)(C)c1ccc(-c2noc(-c3ccc4c(c3)CCO4)n2)cc1	-5*	7.4*	i	i	i	i	i	i	i	MrgX1 ant reconf=i
CC(C)c1ccc2c(c1)[C@H]1OCC[C@H]1[C@@H](c1cccs1)N2	i	8.3*	i	i	i	3.3%*	i	i	i
Cc1ccc(S(=O)(=O)NC(C)CCc2ccccc2)cc1C(N)=O (stereo not given)	i	i	i	i	i	nt	nt	nt	nt
CC(C)c1ccc(C(N)=S)cc1	i	14*	i	i	i	i	i	i	i
COc1cccc(NC(=O)CN(C2=NC3CS(=O)(=O)CC3S2)c2cccc(C)c2)c1 (stereo not given)	i	i	i	i	i	nt	nt	nt	nt
O=C(CC1Sc2ccccc2NC1=O)OC(C(=O)NCCc1ccccc1)c1cccnc1 (stereo not given)	i	8.5*	i	i	i	i	i	i	i
COc1ccc2[nH]c(C)cc(=O)c2c1	i	i	i	i	i	nt	nt	nt	nt
COc1ccccc1Nc1nc(N)nc(CN2CCN(c3ccccc3)CC2)n1	i	i	i	i	i	nt	nt	nt	nt
CC(NC(=O)Nc1ccccc1O)(C(F)(F)F)C(F)(F)F	i	9.8*	i	i	i	i	i	i	i
NCc1ccccc1	i	13*	nt	nt	i	i	i	i	i
CN1CCN(C(=S)C(=O)Nc2ccc(Br)cc2)CC1	i	11*	i	i	i	i	i	i	i
NC1=NC[C@H](Cc2ccc(O)cc2)N1CCc1cccc2ccccc12	-12*	9.6*	i	i	i	i	i	i	i	MrgX1 ant reconf=i
NC(=O)C1CCN(C(=O)COCc2cc(-c3ccc4c(c3)OCO4)on2)CC1	i	17*	i	i	i	i	i	i	i
Cc1ccc2c(C(=O)CN3CCC(C(N)=O)CC3)c(C)[nH]c2c1	i	i	i	i	i	nt	nt	nt	nt
CC(OC(=O)CCN=C1NS(=O)(=O)c2ccccc21)C(=O)N(C)C1CCCCC1 (stereo not given)	i	i	i	i	i	nt	nt	nt	nt
NNc1nc(-c2ccccc2Cl)nc2sc3c(c12)CCCC3	i	32*	i	i	i	i	i	i	i
SMILES	MrgX1 antag	MrgX1 allo act	RGS4 inh	RGS4 act	MrgX1 agonist	MrgX1 PAM conf	HEK293 Ca flux	HEK293 Ca counter	HEK293 Ca cntr2	others
Cc1ccccc1-n1c(SCC(=O)N(C)C2CCS(=O)(=O)C2)nc2ccccc2c1=O (stereo not given)	i	14*	i	i	i	i	i	i	i
CCCCn1c(SCC(=O)Nc2cc(C)on2)nnc1-c1cccs1	i	6.8*	i	i	i	i	i	i	i
Cc1ccc(OCC(=O)N/N=C\c2cn(C)c3ccccc23)c([N+](=O)[O-])c1	i	i	i	i	i	nt	nt	nt	nt
COc1ccccc1-n1c(-c2ccc(Cl)cc2)c[nH]c1=S	i	7.5*	i	i	i	i	i	i	i
O=c1c2ccccc2c2ccccc2c(=O)n1CC1CCCO1 (stereo not given)	i	9.2*	i	i	i	i	i	i	i
Cc1c(CCC(=O)NCCC(=O)O)c(=O)oc2c(C)c3oc4c(c3cc12)CCCC4	i	i	i	i	i	nt	nt	nt	nt
CCNC(=O)CN1c2cccc3cccc(c23)S1(=O)=O	i	22*	i	i	i	i	i	i	i
COc1ccc(N2CCN(C3CCCCC3NS(=O)(=O)c3ccc(Cl)cc3)CC2)cc1 (stereo not given)	-7.6*	i	i	i	i	nt	i	i	i	MrgX1 ant reconf=i
